Experimental data as given in PubChem BioAssay AID624070 (Broad Institute, 2012).
Inconclusive results are not listed. Calls of active or inactive are those of the source.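 Rule for the calls: active = fitted curve crosses -35% change at a dose up to twice the top valid dose; inconclusive = flat fit showing 30 to 70% drop, or poor fit; inactive = the rest, including rises or flat curves.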

assay: iron-limited Pseudomonas aeruginosa growth inhibition – whole organism, absorbance 405 nm, EDDHA, dry powder, set 5, dose response (AID 624070); conditions: P. aeruginosa ATCC 15692 + EDDHA, A405, 24-30 h; series mostly up to 120 µM
Procedure, shortened: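 Assay system: Pseudomonas aeruginosa strain ATCC 15692, whole bacterial cells; incubation: 24–30 h exposure, 37 °C; technique: 405 nm absorbance, pyoverdine; reagent: 2 µM EDDHA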

SMILES | outcome
N#CC(c1ccc(Cl)cc1)c1ccccn1 (stereo not drawn) | inactive
CCCCC(C#N)c1ccc(Cl)cn1 (stereo not drawn) | inactive
COCCC(C#N)c1ccc(F)cc1 (stereo not drawn) | inactive
N#CC(c1ccc(C(F)(F)F)c(Cl)n1)c1ccccc1OC(F)(F)F (stereo not drawn) | inactive
COCCNC(C#N)c1ccc(Cl)cc1 (stereo not drawn) | inactive
CCCCC(C#N)c1ccc(F)cn1 (stereo not drawn) | inactive
CCCCC(C#N)c1ccc(Cl)cc1 (stereo not drawn) | inactive
CCCCC(C#N)c1ccc(F)cc1 (stereo not drawn) | inactive
COCCOCCC(C#N)c1ccc(Cl)cc1 (stereo not drawn) | inactive
CN(C)CCCC(C#N)c1ccc(Cl)cc1 (stereo not drawn) | inactive
N#Cc1cccc(C(C#N)c2ccc(F)cc2)n1 (stereo not drawn) | inactive
N#CC(c1ccc(F)cc1)c1cccc(Cl)n1 (stereo not drawn) | inactive
CCCCC(C#N)c1ccccn1 (stereo not drawn) | inactive
COCCOCCC(C#N)c1ccc(F)cc1 (stereo not drawn) | inactive
COCCC(C#N)c1ccc(Cl)cc1 (stereo not drawn) | inactive
N#CC1c2ccc(Cl)cc2CCc2cccnc21 (stereo not drawn) | inactive
N#CC(c1ccc(Cl)cc1)N1CCCC1 (stereo not drawn) | inactive
Clc1ccc(C(c2cccc(Cl)n2)c2nn[nH]n2)cc1 (stereo not drawn) | inactive
